Experimental data taken from ChEMBL document CHEMBL4130355, “Development of a series of novel 4-anlinoquinazoline derivatives possessing quinazoline skeleton: Design, synthesis, EGFR kinase inhibitory efficacy, and evaluation of anticancer activities in vitro” (Eur J Med Chem, 2017).
The source made the active and inactive calls. The rule behind the calls is not given here.

Columns and labels:
HepG2 [1] = assay: Cytotoxicity against human HepG2 cells at 40 uM after 48 hrs by LDH release assay (reference value: 100%); type: functional
Summary of the method: (§1)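 HepG2 seeded at 1.0 × 10^5 cells/well, grown 24 h at 37 °C in 5% CO2, then dosed for 48 h. LDH in supernatant read on plate reader per kit. Maximal release (100% cytotoxicity) came from lysis with 2% (V/V) lysate for 1 h at 37 °C; medium-only cells served as natural release. Triplicate, three independent runs.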

HepG2 [2] = assay: Cell cycle arrest in human HepG2 assessed as accumulation at S phase at 2.5 uM after 48 hrs by propidium iodide-staining based flow cytometry (reference value: 21.46%); type: functional
Summary of the method: (§2)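 HepG2 cells at 5.0 × 10^5/well were grown 24 h, then treated at 0, 2.5, 5.0 or 10.0 µM for 48 h alongside medium-only wells. Cells fixed in 70% ice-cold ethanol for ≥24 h, treated with RNase A at 37 °C for 30 min, then stained with propidium iodide for 30 min at 4 °C in the dark. DNA content read by flow cytometry. Average of at least three experiments.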

HepG2 [3] = assay: Antiproliferative activity against human HepG2 cells at 10 uM after 24 hrs by MTT assay realtive to control; type: functional
Summary of the method: (§3)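 MTT assay in triplicate wells. Cells (2 × 10^3/well) were attached 24 h, then treated at 0.1, 1, 10, 50 or 100 µM for 24, 48 or 72 h. MTT added for 4 h, SDS solubilisation, absorbance at 570/650 nm. Inhibition = 1 − (OD treated − blank)/(OD control − blank). Reported as mean ± SD of three independent experiments.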

DU-145 = assay: Antiproliferative activity against human DU145 cells after 72 hrs by MTT assay; type: functional, cell-based; conditions: DU-145, 72 h
HepG2 [4] = assay: Induction of mitochondrial membrane potential loss in human HepG2 cells assessed as mitochondrial membrane potential levels at 10 uM after 48 hrs by rhodamine-123 dye based FACS analysis (reference value: 90.4%); type: functional
HepG2 [5] = assay: Induction of apoptosis in human HepG2 cells assessed as budded nuclei formation at 2.5 to 20 uM after 48 hrs by Hoechst 33342/propidium iodide double staining based laser scanning confocal microscopy; type: functional, cell-based
Summary of the method: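 HepG2 plated at 5.0 × 10^4 cells/well in DMEM with 10% FBS, 24 h at 37 °C, then treated 48 h (2.5–20 µM). After two ice-cold PBS washes, cells were stained with Hoechst 33342/PI mixed 1:1 for 30 min at 37 °C in the dark, washed three times, and imaged by laser scanning confocal microscopy at 200×.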

A549 [6] = assay: Antiproliferative activity against human A549 cells at 50 uM after 24 hrs by MTT assay relative to control; type: functional; summary of the method: as §3
HepG2 [7] = assay: Induction of apoptosis in human HepG2 cells assessed as caspase-3 activity at 2.5 uM after 48 hrs by colorimetric assay relative to control; type: functional
Summary of the method: (§4)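 After 48 h treatment, HepG2 were rinsed in ice-cold PBS and lysed 1–1.5 h on ice in buffer with 1% DTT. Lysate was spun at 10,000×g for 1 min at 4 °C; supernatant protein was measured by Bradford. Supernatant was mixed with 2× reaction buffer (1% DTT) plus caspase-3 chromogenic peptide substrate, held 4 h at 37 °C, and read at 405 nm.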

A549 [8] = assay: Antiproliferative activity against human A549 cells after 72 hrs by MTT assay; type: functional, cell-based; conditions: A549, 72 h
HepG2 [9] = assay: Cell cycle arrest in human HepG2 assessed as accumulation at G2/M phase at 10 uM after 48 hrs by propidium iodide-staining based flow cytometry (reference value: 9.13%); type: functional; summary of the method: as §2
HepG2 [10] = assay: Induction of apoptosis in human HepG2 cells assessed as intracellular free Ca2+ levels at 5 uM after 48 hrs by FL1 channel/FACS analysis (reference value: 14.2%); type: functional
Summary of the method: (§5)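 HepG2 seeded at 5.0 × 10^5 cells/mL, 24 h at 37 °C in 5% CO2, then treated 48 h (2.5–20 µM). Harvested cells were washed in ice-cold PBS and loaded with 4 µM Fluo-3/AM for 30 min. After trypsinizing, they were washed twice and resuspended in HEPES, and fluorescence was measured in the FL-1 channel by flow cytometry. Values are averages of at least three independent experiments.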

HepG2 [11] = assay: Induction of apoptosis in human HepG2 cells after 48 hrs by AnnexinV-FITC/propidium iodide double staining-based flow cytometry; type: functional, cell-based
A549 [12] = assay: Antiproliferative activity against human A549 cells at 1 uM after 48 hrs by MTT assay relative to control; type: functional; summary of the method: as §3
HepG2 [13] = assay: Induction of apoptosis in human HepG2 cells assessed as elevation in ROS levels after 48 hrs by DCFH-DA fluorescence-based spectrometry; type: functional, cell-based
Summary of the method: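 HepG2 seeded at 5.0 × 10^5 cells/mL, 24 h at 37 °C in 5% CO2, then treated 48 h. Harvested cells were washed twice in ice-cold PBS and loaded with 10 µM DCFH-DA for 30 min at 37 °C. They were then trypsinized, washed and resuspended in ice-cold HBSS, and DCF fluorescence was read on a fluorescence spectrometer.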

HepG2 [14] = assay: Induction of apoptosis in human HepG2 cells assessed as caspase-3 activity at 20 uM after 48 hrs by colorimetric assay relative to control; type: functional; summary of the method: as §4
HepG2 [15] = assay: Cytotoxicity against human HepG2 cells at 5 uM after 48 hrs by LDH release assay (reference value: 100%); type: functional; summary of the method: as §1
HepG2 [16] = assay: Antiproliferative activity against human HepG2 cells at 1 uM after 72 hrs by MTT assay realtive to control; type: functional; summary of the method: as §3
HepG2 [17] = assay: Antiproliferative activity against human HepG2 cells at 50 uM after 24 hrs by MTT assay realtive to control; type: functional; summary of the method: as §3
A549 [18] = assay: Antiproliferative activity against human A549 cells at 50 uM after 48 hrs by MTT assay relative to control; type: functional; summary of the method: as §3
A549 [19] = assay: Antiproliferative activity against human A549 cells at 1 uM after 24 hrs by MTT assay relative to control; type: functional; summary of the method: as §3
HepG2 [20] = assay: Antiproliferative activity against human HepG2 cells at 50 uM after 72 hrs by MTT assay realtive to control; type: functional; summary of the method: as §3
A549 [21] = assay: Antiproliferative activity against human A549 cells at 100 uM after 48 hrs by MTT assay relative to control; type: functional; summary of the method: as §3
HepG2 [22] = assay: Induction of apoptosis in human HepG2 cells assessed as intracellular free Ca2+ levels at 20 uM after 48 hrs by FL1 channel/FACS analysis (reference value: 14.2%); type: functional; summary of the method: as §5
HepG2 [23] = assay: Cell cycle arrest in human HepG2 assessed as accumulation at S phase at 10 uM after 48 hrs by propidium iodide-staining based flow cytometry (reference value: 21.46%); type: functional; summary of the method: as §2
A549 [24] = assay: Antiproliferative activity against human A549 cells at 10 uM after 48 hrs by MTT assay relative to control; type: functional; summary of the method: as §3
[25] = Antiproliferative activity against human CCC-HPF1 cells after 72 hrs by MTT assay; type: ADME, cell-based; conditions: CCC-HPF-1, 72 h
HepG2 [26] = assay: Cell cycle arrest in human HepG2 assessed as accumulation at G0/G1 phase at 5 uM after 48 hrs by propidium iodide-staining based flow cytometry (reference value: 69.40%); type: functional; summary of the method: as §2
[27] = target: Epidermal growth factor receptor (Homo sapiens, UniProt P00533); conditions: HEK293, at 0.001 µM
Epidermal growth factor receptor, sequence (P00533 whole entry): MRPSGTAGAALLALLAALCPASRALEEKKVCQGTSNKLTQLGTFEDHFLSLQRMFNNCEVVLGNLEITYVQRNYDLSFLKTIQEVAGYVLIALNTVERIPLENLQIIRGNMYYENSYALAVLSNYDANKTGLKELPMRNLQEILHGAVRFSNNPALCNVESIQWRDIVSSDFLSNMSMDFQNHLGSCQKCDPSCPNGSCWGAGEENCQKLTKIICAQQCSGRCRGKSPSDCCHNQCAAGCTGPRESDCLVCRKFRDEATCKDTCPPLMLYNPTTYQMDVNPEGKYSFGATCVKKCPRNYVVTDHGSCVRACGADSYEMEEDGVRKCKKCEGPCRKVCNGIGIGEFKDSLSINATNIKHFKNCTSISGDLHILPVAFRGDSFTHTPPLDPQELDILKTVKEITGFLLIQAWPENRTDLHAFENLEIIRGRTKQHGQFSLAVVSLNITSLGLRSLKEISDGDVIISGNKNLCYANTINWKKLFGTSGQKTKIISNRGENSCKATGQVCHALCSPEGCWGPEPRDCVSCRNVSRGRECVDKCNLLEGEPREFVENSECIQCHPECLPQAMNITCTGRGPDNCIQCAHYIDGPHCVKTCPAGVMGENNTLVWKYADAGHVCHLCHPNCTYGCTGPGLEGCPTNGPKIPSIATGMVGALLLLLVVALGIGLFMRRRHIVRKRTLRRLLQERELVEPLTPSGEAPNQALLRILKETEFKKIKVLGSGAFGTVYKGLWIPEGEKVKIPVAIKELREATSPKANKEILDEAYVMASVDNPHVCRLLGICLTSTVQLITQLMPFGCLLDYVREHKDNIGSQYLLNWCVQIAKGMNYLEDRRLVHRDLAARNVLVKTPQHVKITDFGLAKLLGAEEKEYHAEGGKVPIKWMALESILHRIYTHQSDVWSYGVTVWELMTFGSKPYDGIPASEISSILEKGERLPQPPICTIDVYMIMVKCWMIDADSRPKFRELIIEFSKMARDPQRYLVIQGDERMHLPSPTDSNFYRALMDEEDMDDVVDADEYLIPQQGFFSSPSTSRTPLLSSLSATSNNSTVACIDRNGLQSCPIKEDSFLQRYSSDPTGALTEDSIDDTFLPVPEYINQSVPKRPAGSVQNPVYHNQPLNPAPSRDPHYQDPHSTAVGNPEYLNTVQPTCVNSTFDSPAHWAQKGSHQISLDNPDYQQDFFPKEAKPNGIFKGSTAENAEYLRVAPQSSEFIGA

COc1cc2c(Nc3ccc(C#N)cc3)ncnc2cc1OCCCN1CCC(c2ccccc2)CC1
Activity (HepG2 [1]): 41.17%
Activity (HepG2 [2]): 22.44%
Activity (HepG2 [3]): 63.5%
IC50 (DU-145): 6.79 µM
Activity (HepG2 [4]): 84%
Activity (HepG2 [5]): Active
Activity (A549 [6]): 85.3%
Activity (HepG2 [7]): 138%
IC50 (A549 [8]): 9.5 µM
Activity (HepG2 [9]): 9.57%
Activity (HepG2 [10]): 43.2%
Activity (HepG2 [11]): Dose-dependent effect
Activity (A549 [12]): 2.9%
Activity (HepG2 [13]): Dose-dependent effect
Activity (HepG2 [14]): 196%
Activity (HepG2 [15]): 50.11%
Activity (HepG2 [16]): 13.7%
Activity (HepG2 [17]): 99.1%
Activity (A549 [18]): 75.5%
Activity (A549 [19]): 1.9%
Activity (HepG2 [20]): 96.5%
Activity (A549 [21]): 91.4%
Activity (HepG2 [22]): 52.7%
Activity (HepG2 [23]): 29.72%
Activity (A549 [24]): 13.5%
IC50 [25]: 28 µM
Activity (HepG2 [26]): 65.53%
inhibition [27]: 46.2%
